The test system of data set [1] is T. cruzi blood trypomastigotes (Talahuen strain). Nature of the data set: In vivo therapeutic response in BALB/c mice infected with T. cruzi. Further details: species or system Mus musculus (BALB/c mice). The note with it: at the end of treatment. In outline: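 BALB/c mice were inoculated intraperitoneally with 100 blood trypomastigotes of the Tulahuen β-gal strain taken from donor mice. From the first day of parasitaemia, seven groups (n = 6) were dosed orally at 100 mg/kg/day for 25 days with test compound, benznidazole or nothing. Parasitaemia per 0.1 mL blood was counted by hematocrit at TD0, TD25 and PTD30/60/90. Reduction was calculated per mouse against pre-treatment parasitaemia. Mice negative in all tests were scored cured.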

Data set [2] can be described thus: In vitro cytotoxicity in U-937 cells. It is filed as cell-based. The note with it: human, U-937 cells (non-infected). In outline:
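Non-infected U-937 cells at 10^5 cells/mL were mixed 1:1 with compound solutions at 200, 50, 12.5 and 3.125 µg/mL, alongside benznidazole, and held 72 h at 37 °C. MTT was added for 3 h, then formazan was dissolved in isopropanol/SDS and read at 570 nm. Viability was expressed versus unexposed cells, mortality as 100 − %viability, and LC50 was obtained by probit analysis.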

Data set [3] has as its system T. cruzi Talahuen strain intracellular amastigotes. Nature of the data set: Anti-T. cruzi in vitro assay in intracellular amastigotes. The note with it: for SI (selectivity index = LC50/EC50): LC50 U-937 / EC50 T. cruzi; for antitrypanosomal activity class: classified by EC50 in μg/mL. The data set is classed as cell-based, Trypanosoma cruzi.
Data set [4] has as its system T. cruzi strain HA trypomastigotes. Conditions: ref Garcia et al. 2010; cited from earlier work.

Where “and” joins values, the source holds several entries; their conditions need not be identical. Equal entries are not always repeated. Some results are limits rather than exact numbers.

In data set [1], `O=C(Cn1ccnc1[N+](=O)[O-])NCc1ccccc1` [Benznidazol (BZ), Benznidazol, reference compound] came in with a mice cured of 100%. In data set [1] (100 mg/kg/day), the parasitaemia status entry is listed as “negative”. Also, the CC50 (usually the concentration that lowers cell viability or growth by half) at 72 h in data set [2] was > 200 µg/mL and 491 µM. Further, the “SI (selectivity index = LC50/EC50)” value in data set [3] was 8.7.
As for `COc1cccc(/C=C/c2ccc3ccccc3n2)c1OC` [(E)-2-(2,3-dimetoxystyryl) quinoline], the “inhibition of the presence of the parasite” value in data set [4] was 34.1%.
As for `COc1cc(/C=C/c2ccc3cccc(OC(C)=O)c3n2)ccc1OC(C)=O` [Compound 3h, (E)-2-(4-Acetoxy-3-methoxystyryl)quinolin-8-yl acetate], the CC50 at 72 h in data set [2] was 5.9 µg/mL and 15.6 µM. Further, in data set [3], the “SI (selectivity index = LC50/EC50)” value is 0.2 and the antitrypanosomal activity class result was “moderate (Moderate activity: 25 μg/mL > EC50 < 50 μg/mL)”.
Regarding `CC(=O)Oc1ccc(/C=C/c2ccc3cccc(OC(C)=O)c3n2)c(OC(C)=O)c1` [Compound 3g, (E)-4-(2-(8-Acetoxyquinolin-2-yl)vinyl)-1,3-phenylene diacetate], the CC50 at 72 h in data set [2] was 6.9 µg/mL and 17.2 µM. The antitrypanosomal activity class result in data set [3] was “moderate (Moderate activity: 25 μg/mL > EC50 < 50 μg/mL)”.
